Compound activity (PubChem BioAssay)
This is a sample that favours compounds with a hit; in the whole collection about 2.8% have one here.
NPY-Y1 antag: NPY-Y1 (human) receptor antagonism; HEK293-CNG Y1 cells, membrane potential fluorescence; NPY at EC95, then isoproterenol; inhibition, % at 3.6 µM; 1% of 200,000 active;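 active means inhibition above the campaign mean inhibition of all tested compounds plus 3 SD, cut at about 20% in these data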;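 further: 0% = DMSO wells given NPY plus isoproterenol and 100% = isoproterenol alone without NPY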
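System: HEK293 cells with Y1 receptor plus CNG channel / Probe or stimulus: NPY 25 nM then isoproterenol 1 µM plus Ro 20-1724 25 µM / Compound: one concentration, 3.6 µM, in 0.4% DMSO / Schedule: compound incubation 1 h at room temperature, readout 45 min post-stimulation / Measured by: membrane potential fluorescence / Read-out: % inhibition of NPY effect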
PGE2 EP2 inh: inhibitors of human EP2 prostaglandin E2 receptor. P43116. C6 glioma cells expressing human EP2, cAMP TR-FRET; cells stimulated with saturating PGE2. inhibition, % at 25 µM. 0.52% of 260,000 active. AID 1422;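 active means percent inhibition above 40 after rounding to a whole number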;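 further: rat C6 glioma host cells with rolipram phosphodiesterase inhibitor present; the protocol text gives 20 µM as final concentration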
NPY-Y2 antag: blocks the human neuropeptide Y Y2 receptor | P49146 | AID 793 | NPY-Y2 expressing cells, antagonist mode | inhibition, % at 2.7 µM | 0.99% of 140,000 active; in the data active means inhibition above about 17%;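 further: 0% = vehicle with agonist challenge and 100% = reference antagonist with challenge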
Target sequence (P49146 whole entry, looked up): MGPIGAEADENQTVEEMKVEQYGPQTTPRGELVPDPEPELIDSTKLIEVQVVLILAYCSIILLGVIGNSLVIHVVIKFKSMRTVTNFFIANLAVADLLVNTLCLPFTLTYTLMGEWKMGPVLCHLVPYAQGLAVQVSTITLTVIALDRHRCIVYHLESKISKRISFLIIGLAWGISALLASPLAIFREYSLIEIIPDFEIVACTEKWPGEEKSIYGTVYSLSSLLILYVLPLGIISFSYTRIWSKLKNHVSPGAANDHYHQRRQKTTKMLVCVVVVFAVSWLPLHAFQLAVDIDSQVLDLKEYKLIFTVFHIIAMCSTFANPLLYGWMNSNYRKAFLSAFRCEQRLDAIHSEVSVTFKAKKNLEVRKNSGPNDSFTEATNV
NPY2 pot ag: human NPY-Y2 potentiation or agonism, primary screen | P49146 | 0.45% of 220,000 active | activation, % at 3.6 µM | cells expressing NPY-Y2, potentiator/agonist read-out | AID 1359; in the data active means activation above about 27%;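 further: cells stimulated with NPY near EC25 plus isoproterenol at EC100; 0% = vehicle plus submaximal agonist and 100% = vehicle plus saturating agonist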
NPY1 pot ag: potentiators or agonists of human neuropeptide Y receptor Y1 | P25929 | NPY-Y1 expressing cells, potentiator/agonist activation | activation, % at 3.6 µM | 0.37% of 220,000 active | AID 1304; in the data active means activation above about 33%, passing the limit was not always enough;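 further: cells stimulated with NPY at EC10 then isoproterenol at EC100; 0% = low agonist plus stimulus and 100% = saturating agonist plus stimulus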
EP2 modulator: modulators of human EP2 prostaglandin E2 receptor | P43116 | EP2-expressing cells, cAMP HTRF FRET, PGE2 co-stimulation | induction, % at 25 µM | 0.83% of 260,000 active | AID 940;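 active means compounds whose cAMP rise, as percent of the full-agonist control response, exceeds 60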;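 further: rat C6 glioma line stably carrying human EP2 under a CMV promoter; the protocol text gives 20 µM as final concentration; 100% = response of wells given 1 µM PGE2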
NPY1 antag ctr: human NPY-Y1 antagonism in NPY-Y2 counter-screen; shares compounds with NPY-Y2 antag; cell-based NPY-Y1 antagonism counterscreen; inhibition, % at 3.6 µM; 19% of 710 active; in the data active means inhibition above about 20%;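 further: cells challenged with NPY then isoproterenol with cAMP sensed through a CNG channel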
NPY2 antag conf: confirmation of human neuropeptide Y receptor Y2 antagonists | shares compounds with NPY-Y2 antag | HEK293 NPY-Y2 CNG channel, membrane potential fluorescence | inhibition, % at 2.8 µM | 32% of 710 active | AID 1257;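 active means mean inhibition of triplicate wells above the hit cutoff set in the primary screen, cut at about 17% in these data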;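 further: 0% = DMSO with NPY challenge and 100% = BIIE0246 high control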
An asterisk follows results filed as active; nt = not tested or not shown; ! = not confirmed by another sample.

SMILES	NPY-Y1 antag	PGE2 EP2 inh	NPY-Y2 antag	NPY2 pot ag	NPY1 pot ag	EP2 modulator	others
Nc1nc(CN2CCC(Cc3ccccc3)CC2)nc(Nc2ccccc2)n1	13	7	19*	-7	-46	-14	NPY1 antag ctr=16;NPY2 antag conf=15
O=c1oc(Nc2cccc(F)c2)nc2ccccc12	3	8	2	-11	12	-29
CN1c2ncccc2C(=O)NC12CCN(C(=O)c1cccs1)CC2	nt	nt	nt	nt	nt	4
CCc1cccc(CC)c1NC(=O)Cn1c(-c2ccccc2Cl)nc2ccccc21	8	2	24*	-4	-2	-16	NPY1 antag ctr=13;NPY2 antag conf=11
CCCCN1/C(=C/c2ccc3ccccc3[n+]2CC)Sc2ccccc21	9	12	nt	-1	-2	-66
COc1cccc(NC(=O)CSC2=C(C#N)C(c3ccco3)C3=C(CCCC3=O)N2)c1 (centres undefined)	-8	16	3	3	13	0
COc1ccc(Br)cc1C1Nc2ccccc2C2C=CCC21 (centres undefined)	nt	11	nt	nt	nt	53
COC(=O)/C(=C(/F)Sc1cc(C)c(O)c(C)c1)C(F)(F)F	-3	99*	-1	3	0	-20
Cc1cccc(NC(=S)N(CCN(C)C)Cc2cc3cc(C)cc(C)c3[nH]c2=O)c1	17	8	19*	5	-8	-34	NPY1 antag ctr=14;NPY2 antag conf=27*
Cn1nc(C(C)(C)C)cc1C(=O)Nc1ccc(Cc2ccncc2)cc1	nt	9	nt	nt	nt	-85
c1cncc(-c2noc(-c3cccc4ccccc34)n2)c1	8	6	11	-11	-3	-1
CC(=O)/C(=N/Nc1ccc(Br)cc1)N1CCCc2ccccc21	nt	8	nt	-3	3	40
O=C(NC1CCCC1)C(c1ccsc1)N(CCc1ccccc1)C(=O)Cc1cccs1 (centres undefined)	8	4	34*	13	4	26	NPY1 antag ctr=21*;NPY2 antag conf=13
C#CCOc1ccc(CN2C[C@@H]3CCCN3C[C@H]2Cc2ccccc2)cc1OC	nt	4	nt	nt	nt	-21
CCOC(=O)CCc1c(C)c2ccc(OCC)c(C)c2oc1=O	33*	6	29*	-11	-16	23
OC(CNCc1ccc(F)cc1)(c1ccc(F)cc1)c1ccc(F)cc1	16	1	20*	-2	-9	44	NPY1 antag ctr=16;NPY2 antag conf=10
Cc1ccc(C(=O)NC2c3ccccc3-c3ccccc32)cc1	16	5	19*	-7	5	2	NPY1 antag ctr=12;NPY2 antag conf=11
c1ccc(CSc2nnc(-c3ccccc3)c(-c3ccccc3)n2)cc1	nt	1	nt	nt	nt	nt
N#Cc1nc(COc2ccc(Cl)cc2)oc1N1CCCCCC1	12	9	17*	-19	-42	-10	NPY1 antag ctr=19;NPY2 antag conf=18*
CN1C(=O)NC2(O)C(=O)c3ccccc3C12O (centres undefined)	5	10	19*	-7	-18	17	NPY1 antag ctr=-1;NPY2 antag conf=3
O=[N+]([O-])c1cccc(S(=O)(=O)Nc2nc3ccccc3nc2Nc2cccc(S(=O)(=O)N3CCCCC3)c2)c1	0	9	-1	3	5	-17
CCOc1ccc(-n2c(C)nc3c(cnn3-c3ccc(Cl)cc3)c2=O)cc1	1	20	3	-9	-2	30
CCN(C(=O)COc1cc(=O)n(CC)c2ccccc12)c1cccc(Cl)c1	-6	3	2	-6	8	12
O=C(NC(c1ccc2c(c1)OCO2)c1cc(Cl)c2cccnc2c1O)c1cccnc1 (centres undefined)	nt	9	nt	nt	nt	-22
COc1cc(/C=C2\SC(=Nc3c(C)n(C)n(-c4ccccc4)c3=O)NC2=O)ccc1O	20*	4	31*	-6	-28	16	NPY1 antag ctr=48*;NPY2 antag conf=74*
SMILES	NPY-Y1 antag	PGE2 EP2 inh	NPY-Y2 antag	NPY2 pot ag	NPY1 pot ag	EP2 modulator	others
C=CCn1c2cc(C)sc2c2cnn(Cc3ccccc3F)c(=O)c21	nt	nt	nt	nt	nt	63*
Cc1c(C(=O)NCc2ccc3c(c2)OCO3)oc2ccc(Br)cc12	9	7	22*	-24	-30	-42	NPY1 antag ctr=14;NPY2 antag conf=12
C/C(=N\Nc1nc(N2CCCCC2)nc(N2CCOCC2)n1)c1ccccc1O	3	10	nt	-19	-3	64*
Nc1nc(Nc2cccc(Cl)c2)nc(NCc2ccco2)c1[N+](=O)[O-]	nt	3	nt	30	36	24
Cc1c(C(=O)Nc2nc3ccccc3[nH]2)oc2ccc(Br)cc12	-1	5	19*	-19	-6	5	NPY1 antag ctr=12;NPY2 antag conf=14
COc1ccc(CN2CC[C@@H](NCCO)[C@H](O)C2)cc1	nt	9	nt	nt	nt	10
CCOC(=O)N1CCC(NC(=O)CSCc2nc(-c3cccc(OC)c3)oc2C)CC1	-3	2	24*	6	12	15	NPY1 antag ctr=2;NPY2 antag conf=2
Cc1onc(-c2ccccc2Cl)c1C(=O)Nc1sc2c(c1C#N)CCC2	3	7	26*	-79	-51	6	NPY1 antag ctr=9;NPY2 antag conf=18*
CC(=O)Nc1ccc(C(=O)CSc2cc(C)c3cccc(C)c3n2)cc1	3	6	6	17	-5	13
COc1cc(C2Nc3cccc4cccc(c34)N2)ccc1OCC(=O)Nc1ccc(F)cc1	nt	11	nt	nt	nt	-36
Cc1occc1-c1nc(-c2ccccn2)no1	1	6	1	5	31	-4
CCc1cccc(CC)c1NC(=O)CSc1nc2cc3c(cc2cc1C#N)OCCO3	nt	33	nt	nt	nt	63*
COC(=O)c1c(NC(=S)NC(=O)c2ccco2)sc2c1CCCC2	-1	11	1	10	8	-41
Cc1ccc(C(=O)Nc2ccc(N3CCN(C(=O)C(C)C)CC3)c(Cl)c2)c(Cl)c1	nt	17	nt	nt	nt	3
CCCCNC(=O)c1onc(CSc2ccc(F)c(F)c2)c1C(=O)O	14	15	23*	-19	-9	32	NPY1 antag ctr=14;NPY2 antag conf=12
CC(=O)Nc1oc2ccc(Cl)cc2c1Cl	nt	7	nt	nt	nt	-5
CN1CCN(c2ccc([N+](=O)[O-])cc2C(=O)c2ccc(Br)cc2)CC1	11	7	9	5	22	6
CCOc1ccc(-c2nc(CCl)cs2)cc1	0	4	nt	-5	2	-25
CCCN1C(=O)NC2(O)C(=O)c3ccccc3C12O (centres undefined)	6	8	-3	11	-11	21
COc1ccc(CNC(=O)[C@@H]2C=CCN2S(C)(=O)=O)cc1	nt	6	nt	nt	nt	-29
c1ccc(-c2c(-c3ccccc3)n(Cc3ccco3)c3ncnc(NCCCn4ccnc4)c23)cc1	13	49*	29*	-27	-55	-21	NPY1 antag ctr=10;NPY2 antag conf=12
O=S(=O)(/C=C/c1ccccc1)c1ccccc1	2	12	-1	5	-12	9
Cc1cc(Cl)c(OCCCNCc2ccccc2)c(Br)c1	14	7	18*	-14	-50	-27	NPY1 antag ctr=17;NPY2 antag conf=23*
N#Cc1ccc(-c2cccnc2)nc1SCc1ccc(Cl)c(Cl)c1	4	2	27*	10	2	29	NPY1 antag ctr=19;NPY2 antag conf=21*
COC(=O)c1ccc(OC)c(CSc2nnc(COc3ccc(Cl)cc3)o2)c1	9	6	27*	-4	-31	-16	NPY1 antag ctr=25*;NPY2 antag conf=19*
